Series [1] deals with DIO mice. Conditions: with the GLP-1R agonist liraglutide; cited from earlier work.
A short description of a further series: Pharmacokinetic. It counts as in vivo. Conditions: male, C57BL/6 J, mouse, plasma, sc, 500 nmol/kg. The method, boiled down:
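Male C57BL/6J mice fed 58% fat, high-sugar diet ≥16 weeks (61–74 g) received one SC dose of 500 nmol/kg, n = 4. Plasma sampled 5 min to 72 h, methanol-precipitated (14-fold), centrifuged, diluted 3-fold in 0.1% formic acid, and quantified by LC-MS selected ion monitoring against plasma standards (0.5–4000 nM). Parameters derived noncompartmentally with sparse sampling.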

For another series, the target named is T1, mGIPR (Mus musculus, UniProt Q0P543).
T1 sequence (Q0P543 19-460): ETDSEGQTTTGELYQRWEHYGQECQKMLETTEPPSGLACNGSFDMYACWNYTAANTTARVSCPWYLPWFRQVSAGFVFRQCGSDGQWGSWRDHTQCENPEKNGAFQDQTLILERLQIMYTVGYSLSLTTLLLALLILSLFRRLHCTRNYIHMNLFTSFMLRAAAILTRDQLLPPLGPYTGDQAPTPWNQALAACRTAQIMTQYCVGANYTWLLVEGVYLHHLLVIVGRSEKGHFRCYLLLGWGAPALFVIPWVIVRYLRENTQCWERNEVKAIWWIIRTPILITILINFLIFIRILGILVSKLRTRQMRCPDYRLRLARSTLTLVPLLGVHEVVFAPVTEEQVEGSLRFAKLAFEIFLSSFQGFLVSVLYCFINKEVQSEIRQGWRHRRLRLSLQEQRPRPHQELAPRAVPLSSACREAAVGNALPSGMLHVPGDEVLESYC
Description: cAMP CRE-luciferase assay in BHK cells expressing GIPR. It counts as cell-based.

Series [2] relates to DIO mice. Description: Intraperitoneal glucose tolerance test. Format: in vivo, mouse. Conditions: IPGTT (Figure 6C,D) and oral glucose tolerance test (Supplemental figure 3). The method, boiled down: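 Male C57BL/6J mice on 58% fat, high-sugar diet for ≥16 weeks, fasted 6 h. Antagonist (500 or 1500 nmol/kg) injected 2 h before glucose; semaglutide 2 nmol/kg injected 1 h before. Glucose 2.5 g/kg (20% solution) given i.p. or by oral gavage. Tail-vein glucose measured from baseline.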

The next series concerns the target hGcgR (Homo sapiens, UniProt P47871). Description: cAMP CRE-luciferase assay in BHK cells expressing glucagon receptor. Format: cell-based. The method, boiled down:
(§1)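 Stably transfected BHK cells carried receptor plus CRE-firefly luciferase reporter, seeded 5,000/well overnight, then DPBS-washed. 12-point dilutions in DMEM (no phenol red), 10 mM HEPES, 1% ovalbumin, 0.1% Pluronic F-68, ± EC80 native ligand (antagonist mode), 3 h, 37 °C. Luminescence read after SteadyLite, 30 min RT. EC50/IC50 by nonlinear regression of log concentration vs response; duplicate experiment.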

For another series, the target named is T2, hGIPR (Homo sapiens, UniProt P48546).
T2 sequence (P48546 22-466): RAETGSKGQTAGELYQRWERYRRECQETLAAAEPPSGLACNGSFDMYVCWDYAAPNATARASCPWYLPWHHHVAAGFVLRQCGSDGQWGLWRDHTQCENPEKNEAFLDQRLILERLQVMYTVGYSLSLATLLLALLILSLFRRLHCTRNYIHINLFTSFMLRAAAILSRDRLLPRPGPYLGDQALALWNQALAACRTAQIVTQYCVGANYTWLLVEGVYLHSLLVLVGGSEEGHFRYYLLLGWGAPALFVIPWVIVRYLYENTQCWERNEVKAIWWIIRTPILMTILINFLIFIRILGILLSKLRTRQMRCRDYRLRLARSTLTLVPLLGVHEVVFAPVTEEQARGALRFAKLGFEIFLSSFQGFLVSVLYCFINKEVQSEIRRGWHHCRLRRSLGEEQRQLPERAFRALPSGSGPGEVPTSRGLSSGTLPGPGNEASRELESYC
In words: cAMP CRE-luciferase assay in BHK cells expressing GIPR. Format: cell-based. Particulars: agonist mode, without native ligand.

For series [3], the system named is DIO mice. Description: Oral glucose tolerance test. Format: in vivo, mouse. Conditions: high dose (1500 nmol/kg) SC prior to oral gavage of glucose 2.5 g/kg, n = 8 per group. The method, boiled down: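 DIO male C57BL/6J mice (58% fat, high-sugar diet ≥16 weeks), fasted 6 h with water available. Antagonist injected 2 h before oral gavage of 2.5 g/kg glucose (20% solution). Tail-vein blood glucose measured from baseline; glucose integrated AUC derived.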

For a further series, the system named is DIO male C57BL/6 J mice. In words: Chronic once-daily dosing study on body weight in DIO mice. It counts as in vivo, mouse. Particulars: for Percent change in body weight: 27-28 d, n = 8. The method, boiled down: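 DIO male C57BL/6J mice (58% fat, high-sugar diet, ~12 weeks; >55 g) housed 4/cage at 22 °C on a 12 h light–dark cycle. Groups of n = 8 were normalized for body weight. Test compound was given SC once daily in the light cycle for 28 days, in pH 7.4 vehicle (0.05% polysorbate-80, 50 mM sodium phosphate, 70 mM NaCl). Body weight was taken every other day before dosing, as % change from initial.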

The test system of a further series is intact human islets. In words: Human islet perifusion, insulin secretion. Conditions: islets from two human donors, 7 1 uM, 4 technical replicates per donor. It counts as cell-based. The method, boiled down:
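Islets from human donors (purity ≥80%) recovered overnight in RPMI with 6.7 mM glucose and 10% FBS, then used within 4 days. 75 handpicked islets per chamber in KRPH buffer (2.7 mM glucose, pH 7.4). Equilibrated 48 min (1% then 0.1% BSA), then perifused in intervals with 1 uM antagonist in KRPH + 0.1% BSA. Insulin measured by Lumit immunoassay.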

In a further series the target is T3, mGLP-1R (Mus musculus, UniProt O35659).
T3 sequence (O35659 22-463): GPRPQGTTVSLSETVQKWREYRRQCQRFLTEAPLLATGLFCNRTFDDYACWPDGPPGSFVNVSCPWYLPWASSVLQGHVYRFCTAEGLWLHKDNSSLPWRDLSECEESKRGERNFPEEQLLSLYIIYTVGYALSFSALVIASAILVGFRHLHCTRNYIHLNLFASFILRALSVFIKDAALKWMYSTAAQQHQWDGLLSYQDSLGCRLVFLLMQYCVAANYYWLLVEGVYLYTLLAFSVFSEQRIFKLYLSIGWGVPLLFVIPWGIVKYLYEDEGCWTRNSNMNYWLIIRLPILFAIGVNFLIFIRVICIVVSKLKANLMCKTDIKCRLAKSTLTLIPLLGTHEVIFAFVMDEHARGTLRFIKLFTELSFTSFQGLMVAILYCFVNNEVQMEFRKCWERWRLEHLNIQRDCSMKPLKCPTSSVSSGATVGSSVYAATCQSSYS
Description: cAMP CRE-luciferase assay in BHK cells expressing GLP-1R. It counts as cell-based. Particulars: antagonist mode, compared with hGLP-1R. In short, it runs like this:
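Stably transfected BHK cells with receptor and CRE-firefly luciferase reporter, 5,000 cells/well, incubated overnight and washed in DPBS. Exposed 3 h at 37 °C to a 12-point serial dilution of test compound with EC80 native ligand, in DMEM (no phenol red) with 10 mM HEPES, 1% ovalbumin, 0.1% Pluronic F-68.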

Another series concerns the target mGcgR (Mus musculus, UniProt Q61606). Description: cAMP CRE-luciferase assay in BHK cells expressing glucagon receptor. It counts as cell-based. The method, boiled down: as §1
In the next series the target is hGLP-1R (Homo sapiens, UniProt P43220). Description: cAMP CRE-luciferase assay in BHK cells expressing GLP-1R. It counts as cell-based. The method, boiled down: as §1
Sequence of hGLP-1R (P43220 24-463): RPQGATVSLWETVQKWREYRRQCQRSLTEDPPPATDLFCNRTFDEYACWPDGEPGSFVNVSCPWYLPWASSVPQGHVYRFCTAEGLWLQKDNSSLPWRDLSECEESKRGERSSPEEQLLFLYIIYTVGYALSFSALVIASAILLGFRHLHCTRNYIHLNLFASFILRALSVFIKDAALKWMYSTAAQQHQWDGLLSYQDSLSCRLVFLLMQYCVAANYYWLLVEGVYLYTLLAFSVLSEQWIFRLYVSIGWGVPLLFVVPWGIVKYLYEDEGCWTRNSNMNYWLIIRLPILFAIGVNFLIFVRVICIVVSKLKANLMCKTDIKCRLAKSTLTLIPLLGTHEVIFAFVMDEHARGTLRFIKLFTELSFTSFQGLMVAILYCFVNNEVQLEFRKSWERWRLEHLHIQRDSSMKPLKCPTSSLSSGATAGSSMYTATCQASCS

Each structure is given as a SMILES string. *1 amine or outer side, *2 acyl side, *3 side chain or, on linkers, in order; H or OH if unused. Where a SMILES comes first, the peptide text is derived from it. Side-chain parts run from the residue outwards. The star is where a group is joined. γGlu = O=C(O)[C@H](CCC(=O)[*:2])N[*:1]; Palmitoyl = CCCCCCCCCCCCCCCC(=O)* Some results are limits rather than exact numbers.

For orientation: AUC means concentration integrated over time. Low values mean less exposure, high ones more exposure. By half-life is commonly meant how long it takes for the measured level to halve. Low readings indicate rapid decline, high ones slow decline. What is called EC50 is the midpoint of the concentration-response curve.

Sequence of mGcgR (Q61606 27-485): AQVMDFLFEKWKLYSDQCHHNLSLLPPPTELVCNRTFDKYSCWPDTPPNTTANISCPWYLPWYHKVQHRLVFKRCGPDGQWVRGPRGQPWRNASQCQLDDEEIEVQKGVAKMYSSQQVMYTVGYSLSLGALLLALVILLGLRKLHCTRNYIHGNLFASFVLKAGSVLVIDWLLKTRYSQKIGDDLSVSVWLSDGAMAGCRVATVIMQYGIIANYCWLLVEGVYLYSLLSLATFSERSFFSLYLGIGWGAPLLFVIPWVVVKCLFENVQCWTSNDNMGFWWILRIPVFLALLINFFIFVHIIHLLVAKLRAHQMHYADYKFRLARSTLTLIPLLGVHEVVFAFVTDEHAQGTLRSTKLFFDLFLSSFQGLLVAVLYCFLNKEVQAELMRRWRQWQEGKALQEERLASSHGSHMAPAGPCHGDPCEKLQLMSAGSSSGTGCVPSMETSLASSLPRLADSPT
Sequence of hGcgR (P47871 26-477): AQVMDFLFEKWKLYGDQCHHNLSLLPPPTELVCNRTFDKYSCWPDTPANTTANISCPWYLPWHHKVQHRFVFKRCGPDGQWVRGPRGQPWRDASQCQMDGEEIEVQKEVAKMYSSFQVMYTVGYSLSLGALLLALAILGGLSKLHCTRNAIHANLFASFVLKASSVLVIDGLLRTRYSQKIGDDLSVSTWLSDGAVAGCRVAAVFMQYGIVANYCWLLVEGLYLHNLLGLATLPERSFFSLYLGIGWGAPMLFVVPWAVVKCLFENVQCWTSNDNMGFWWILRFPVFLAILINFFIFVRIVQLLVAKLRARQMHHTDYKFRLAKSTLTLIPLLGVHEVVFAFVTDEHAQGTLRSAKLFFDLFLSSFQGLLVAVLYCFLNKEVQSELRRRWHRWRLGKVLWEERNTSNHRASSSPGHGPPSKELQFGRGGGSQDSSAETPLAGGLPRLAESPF

For the molecule `CCCCCCCCCCCCCCCC(=O)N[C@@H](CCC(=O)N[C@@H](CCC(=O)NCCCC[C@H](NC(=O)[C@H](CC(=O)O)NC(=O)[C@H](CO)NC(=O)[C@@H](NC(=O)[C@H](Cc1ccccc1)NC(=O)[C@@H](NC(C)=O)[C@@H](C)O)[C@@H](C)CC)C(=O)N[C@@H](CO)C(=O)N[C@H](C(=O)N[C@@H](C)C(=O)N[C@@H](CC(C)C)C(=O)N[C@@H](CC(=O)O)C(=O)N[C@@H](CCCCN)C(=O)N[C@H](C(=O)N[C@@H](CCCNC(=N)N)C(=O)N[C@@H](CCC(N)=O)C(=O)N[C@@H](CCC(N)=O)C(=O)N[C@@H](CCC(=O)O)C(=O)N[C@@H](Cc1ccccc1)C(=O)N[C@H](C(=O)N[C@@H](CC(N)=O)C(=O)N[C@@H](Cc1c[nH]c2ccccc12)C(=O)N[C@@H](CC(C)C)C(=O)N[C@@H](CC(C)C)C(=O)N[C@@H](C)C(=O)N[C@@H](CCC(N)=O)C(=O)N[C@@H](CCCCN)C(=O)NCC(=O)N[C@@H](CCCCN)C(=O)N[C@@H](CCCCN)C(=O)N[C@@H](CC(N)=O)C(=O)N[C@@H](CC(=O)O)C(=O)N[C@@H](Cc1c[nH]c2ccccc12)C(=O)N[C@@H](CCCCN)C(=O)N[C@@H](Cc1c[nH]cn1)C(=O)N[C@@H](CC(N)=O)C(=O)N[C@H](C(=O)N[C@H](C(=O)N[C@@H](CCC(N)=O)C(N)=O)[C@@H](C)O)[C@@H](C)CC)C(C)C)[C@@H](C)CC)[C@@H](C)CC)C(=O)O)C(=O)O` [Peptide 13, [N^α-Ac, L14, R18, E21] hGIP(5–42)-K10 (γEγE-C16)] (Ac-TFISDK([γGlu-γGlu-Palmitoyl])SIALDKIRQQEFVNWLLAQKGKKNDWKHNITQ-NH2), the “Weight loss when co-administrated with liraglutide” value in the series with DIO mice [1] is given as “did not improve weight loss”. Besides, in the series “Pharmacokinetic”, the AUC turned out to be 21.1 µM·h and the half-life was 1.12 h. In addition, on mGIPR (13 compared with 7), the “Fold less potent at mGIPR than 7 in vitro” value is given as roughly 5 fold.
With `CCCCCCCCCCCCCCCC(=O)N[C@@H](CCC(=O)NCCCC[C@H](NC(=O)[C@H](Cc1ccc(O)cc1)NC(=O)[C@H](CC(=O)O)NC(=O)[C@H](CO)NC(=O)[C@@H](NC(=O)[C@H](Cc1ccccc1)NC(=O)[C@@H](NC(C)=O)[C@@H](C)O)[C@@H](C)CC)C(=O)N[C@H](C(=O)N[C@@H](C)C(=O)N[C@@H](CC(C)C)C(=O)N[C@@H](CC(=O)O)C(=O)N[C@@H](CCCCN)C(=O)N[C@H](C(=O)N[C@@H](CCCNC(=N)N)C(=O)N[C@@H](CCC(N)=O)C(=O)N[C@@H](CCC(N)=O)C(=O)N[C@@H](CCC(=O)O)C(=O)N[C@@H](Cc1ccccc1)C(=O)N[C@H](C(=O)N[C@@H](CC(N)=O)C(=O)N[C@@H](Cc1c[nH]c2ccccc12)C(=O)N[C@@H](CC(C)C)C(=O)N[C@@H](CC(C)C)C(=O)N[C@@H](C)C(=O)N[C@@H](CCC(N)=O)C(=O)N[C@@H](CCCCN)C(=O)NCC(=O)O)C(C)C)[C@@H](C)CC)[C@@H](C)CC)C(=O)O` [Peptide 7, [Nα-Ac, L14, R18, E21] hGIP(5–31)-K11 (γE-C16)], in the series with DIO mice [2], the “Effect on semaglutide mediated reductions in blood glucose” value is “did not affect semaglutide mediated reductions in blood glucose”. Further, the EC50 at hGcgR is greater than 12 µM; on mGcgR, greater than 7 µM. Further, the “Agonism at the hGIPR (cAMP production by peptide alone)” value at hGIPR is reported as “negligible cAMP production as agonists”. The “Glucose control in OGTT (endogenous incretin action)” value in the series with DIO mice [3] is on record as “worsened glucose control”. For the same molecule, the “Glucose iAUC in IPGTT on day 26, high dose” value in the series with DIO male C57BL/6 J mice (7 alone 1500 nmol/kg/d, 24 h after compound injection) was “numeric but insignificant lowering of glucose iAUC”. The “Percent change in body weight” value in the series on DIO male C57BL/6 J mice (7 at 500 nmol/kg/d SC once daily) is on record as “+2.57%”; in the series on DIO male C57BL/6 J mice (7 at 1500 nmol/kg/d SC once daily), −2.88%. Also, the Fasted insulin entry in the series with DIO male C57BL/6 J mice (6 h fast on day 27 of treatment, plasma) is listed as “did not modify reduction in fasting insulin levels seen with semaglutide treatment”. Further, the “Glucose control in IPGTT on day 26” value with DIO male C57BL/6 J mice (24 h after compound injection, semaglutide 2 nmol/kg/d, semaglutide plus 7, 7 alone 500 nmol/kg/d) is on record as “significantly improved glucose control compared to controls”. Besides, in “Pharmacokinetic”, the half-life is 8.45 h. For the same molecule, the “Insulin secretion in response to GIPR antagonist alone (high glucose)” value in the series with intact human islets was “modest and transient, statistically insignificant rise in insulin secretion”. On mGLP-1R, the “Antagonism at mGLP-1R” value is listed as “less antagonism at the mGLP-1R relative to hGLP-1R”. Also, the “Antagonism at mGcgR” value on mGcgR (antagonist mode vs glucagon) is on record as “no antagonism”. The “Agonism at the mGIPR (cAMP production by peptide alone)” value on mGIPR (agonist mode, without native ligand) is on record as “negligible cAMP production as agonists”. Also, the “Agonism at hGLP-1R (maximal)” value on hGLP-1R (agonist mode, Figure 3C) was no more than 20%. In addition, the “% inhibition of native GLP-1 action, hGLP-1R” value on hGLP-1R (antagonist mode) stood at 68%.

Values taken from paper PMC9719863 (Molecular Metabolism, 2022).
